# Test results: ChEMBL document CHEMBL1146380, “Synthesis, antimicrobial activity, and QSAR studies of furan-3-carboxamides” (2007)
# Active and inactive are the calls of the source. The calls are words filed in the database; no cut-off is given here.
# Columns and labels:
# [1] = (§1) Antimicrobial activity against Salmonella setubal ATCC 19196 by broth microdilution method; type: functional, Salmonella enterica subsp. enterica serovar Setubal; conditions: Salmonella enterica
# Method in brief: (§2)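 Bacteria grown overnight on Mueller–Hinton agar. Colonies were suspended in saline to McFarland turbidity (about 10^8 cfu/mL), diluted 1:100 in saline, then 1:20 in Mueller–Hinton broth, giving 5 · 10^4 cfu/mL per well. DMSO-dissolved compound was tested in twofold dilutions from 320 to 1.25 at 35 °C for 24 h. MIC was the lowest concentration with no visible turbidity (M7-A4). Bactericidal concentration was read by subculturing clear wells on Mueller–Hinton agar.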
# [2] = system: Staphylococcus aureus; assay: Antimicrobial activity against Staphylococcus aureus ATCC 25923 by broth microdilution method; type: functional; conditions: for MBC: read-out: MFC; method in brief: as §2
# [3] = system: Escherichia coli; assay: Antimicrobial activity against Escherichia coli ATCC 25922 by broth microdilution method; type: functional; method in brief: as §2
# [4] = system: Pseudomonas aeruginosa; assay: Antimicrobial activity against Pseudomonas aeruginosa ATCC 27853 by broth microdilution method; type: functional; method in brief: as §2
# [5] = system: Klebsiella pneumoniae; assay: Antimicrobial activity against Klebsiella pneumoniae ATCC 1003 by broth microdilution method; type: functional; method in brief: as §2
# [6] = system: Aspergillus terreus; assay: Antimicrobial activity against Aspergillus terreus isolate by broth microdilution method; type: functional
# [7] = system: Rhizopus arrhizus; assay: Antimicrobial activity against Rhizopus oryzae isolate by broth microdilution method; type: functional
# [8] = system: Aspergillus fumigatus; assay: Antimicrobial activity against Aspergillus fumigatus isolate by broth microdilution method; type: functional
# [9] = system: Scedosporium boydii; assay: Antimicrobial activity against Pseudallescheria boydii isolate by broth microdilution method; type: functional
# [10] = system: Sporothrix schenckii; assay: Antimicrobial activity against Sporothrix schenckii ATCC 1146 by broth microdilution method; type: functional
# [11] = system: Aspergillus flavus; assay: Antimicrobial activity against Aspergillus flavus isolate by broth microdilution method; type: functional
# [12] = system: Fusarium solani; assay: Antimicrobial activity against Fusarium solani isolate by broth microdilution method; type: functional
# [13] = system: Aspergillus niger; assay: Antimicrobial activity against Aspergillus niger isolate by broth microdilution method; type: functional
# [14] = system: Prototheca zopfii; assay: Antimicrobial activity against Prototheca zopfii by broth microdilution method; type: functional
# Method in brief: (§3)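 Organism grown on potato dextrose agar, with turbidity-standardized inoculum in RPMI 1640 broth (M27-A2). DMSO-dissolved compound was tested in twofold dilutions from 320 to 1.25 at 35 °C, incubated up to 72 h, in duplicate. MIC was the lowest concentration with no visible growth. Cidal concentration was read by subculturing 20 µL from clear wells on Sabouraud dextrose agar, incubated for the same period.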
# [15] = system: Cryptococcus deneoformans; assay: Antimicrobial activity against Cryptococcus neoformans var.neoformans serotype D ATCC 28952 by broth microdilution method; type: functional; method in brief: as §3
# [16] = system: Candida albicans; assay: Antimicrobial activity against Candida albicans ATCC 44373 by broth microdilution method; type: functional
# Method in brief: (§4)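 Yeasts grown on potato dextrose agar. Inoculum was standardized by McFarland turbidity as for bacteria, into RPMI 1640 broth (M27-A2). DMSO-dissolved compound was tested in twofold dilutions from 320 to 1.25 at 35 °C for 24 h, in duplicate. MIC was the lowest concentration completely inhibiting visible growth. Fungicidal concentration was read by subculturing 20 µL from clear wells on Sabouraud dextrose agar at 35 °C.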
# [17] = system: Saccharomyces cerevisiae; assay: Antimicrobial activity against Saccharomyces cerevisiae ATCC 2601 by broth microdilution method; type: functional; method in brief: as §3
# [18] = system: Candida dubliniensis; assay: Antimicrobial activity against Candida dubliniensis CBS 7987 by broth microdilution method; type: functional; method in brief: as §4
# [19] = system: Nakaseomyces glabratus; assay: Antimicrobial activity against Candida glabrata […] by broth microdilution method; type: functional; method in brief: as §4
# [20] = system: Salmonella enterica subsp. enterica serovar Setubal; assay: as §1; type: functional; method in brief: as §2
Structure (SMILES),MIC [1] [µg/mL],MIC [2] [µg/mL],MIC [3] [µg/mL],MIC [4] [µg/mL],MIC [5] [µg/mL],MIC [6] [µg/mL],MIC [7] [µg/mL],MIC [8] [µg/mL],MIC [9] [µg/mL],MIC [10] [µg/mL],MIC [12],MIC [13] [µg/mL],MIC [14] [µg/mL],MIC [15] [µg/mL],MIC [16] [µg/mL],MIC [17] [µg/mL],MIC [18] [µg/mL],MFC [15] [µg/mL],MFC [16] [µg/mL],MFC [18] [µg/mL],other results
C[C@@H](O)[C@H]1C(=O)N2C(C(=O)O)=C(SCCNC=N)C[C@H]12 [IMIPENEM ANHYDROUS],< 4,0.06,0.06,2,< 4,,,,,,,,,,,,,,,,
C[C@@H]1[C@H](O)[C@@H](C)/C=C/C=C/C=C/C=C/C=C/C=C/C=C/[C@H](O[C@@H]2O[C@H](C)[C@@H](O)[C@H](N)[C@@H]2O)C[C@@H]2O[C@](O)(C[C@@H](O)C[C@@H](O)[C@H](O)CC[C@@H](O)C[C@@H](O)CC(=O)O[C@H]1C)C[C@H](O)[C@H]2C(=O)O [AMPHOTERICIN B],,,,,,2,1,1,4,0.5,1 µg/mL,1,0.5,,,,,,,,MIC [11]: 1 µg/mL
CN(C)c1ccc(CNC(=O)c2ccoc2)cc1,320,80,160,160,160,,320,320,40,320,inactive,320,320,160,80,160,80,320,160,160,Activity [6]: inactive; Activity [7]: inactive; MBC [1]: 320 µg/mL; Activity [8]: inactive; MFC [9]: 320 µg/mL; Activity [17]: inactive; Activity [10]: inactive; MFC [19]: 160 µg/mL; MIC [19]: 80 µg/mL; Activity [11]: inactive; MIC [11]: 320 µg/mL; MBC [2]: 80 µg/mL; Activity [3]: inactive; Activity [13]: inactive; Activity [14]: inactive; MBC [4]: 160 µg/mL; MBC ([5]; read-out: MFC): 160 µg/mL

# Continued, in another order:
MIC [1] [µg/mL],MIC [2] [µg/mL],MIC [3] [µg/mL],MIC [4] [µg/mL],MIC [5] [µg/mL],MIC [6] [µg/mL],MIC [7] [µg/mL],MIC [8] [µg/mL],MIC [9] [µg/mL],MIC [10] [µg/mL],MIC [12],MIC [13] [µg/mL],MIC [14] [µg/mL],MIC [15] [µg/mL],MIC [16] [µg/mL],MIC [17] [µg/mL],MIC [18] [µg/mL],Structure (SMILES),MFC [15] [µg/mL],MFC [16] [µg/mL],MFC [18] [µg/mL],other results
,160,,160,320,320,320,320,320,320,320 µg/mL,320,160,40,80,320,160,O=C(NCCCO)c1ccoc1,80,160,160,MFC [6]: 320 µg/mL; MFC [7]: 320 µg/mL; Activity [20]: inactive; Activity [8]: inactive; MFC [9]: 320 µg/mL; Activity [17]: inactive; MFC [10]: 320 µg/mL; MFC [19]: 160 µg/mL; MIC [19]: 160 µg/mL; Activity [11]: inactive; MBC [2]: 320 µg/mL; MFC [12]: 320 µg/mL; Activity [3]: inactive; Activity [13]: inactive; MFC [14]: 160 µg/mL; MBC [4]: 160 µg/mL; Activity [5]: inactive
160,320,160,40,320,320,320,320,,320,320 µg/mL,320,80,10,40,80,40,O=C(Nn1cnnc1)c1ccoc1,40,40,40,MFC [6]: 320 µg/mL; Activity [7]: inactive; MBC [1]: 320 µg/mL; MFC [8]: 320 µg/mL; Activity [9]: inactive; MFC [17]: 160 µg/mL; Activity [10]: inactive; MFC [19]: 80 µg/mL; MIC [19]: 40 µg/mL; Activity [11]: inactive; MBC [2]: 320 µg/mL; Activity [12]: inactive; MBC [3]: 320 µg/mL; MFC [14]: 320 µg/mL; MBC [4]: 160 µg/mL; Activity [5]: inactive
